Reference: ChEMBL document CHEMBL1145138, “Design and synthesis of 4-azaindoles as inhibitors of p38 MAP kinase” (J Med Chem, 2003)

Experiments:
[1] = molecular target: T1, Mitogen-activated protein kinase 14 (Homo sapiens, UniProt Q16539); assay: In vitro inhibitory concentration against Mitogen-activated protein kinase p38 alpha
[2] = molecular target: Mitogen-activated protein kinase 14 (Rattus norvegicus) (UniProt P70618); assay: In vivo percent inhibition of LPS stimulated TNF alpha synthesis in rat at a concentration of 30 mg/kg; assay type: functional, organism-based; design: dose 30 mg/kg
Outline: (§1)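 Female Wistar/Han rats, 8 per group, were dosed orally at −30 min with compound in CMC vehicle (0.9% NaCl, 0.5% Na-CMC, 0.4% polysorbate 80, 0.9% benzyl alcohol) or with vehicle alone. LPS 50 μg/kg was given ip at 0 h. At 1.5 h, blood was taken by cardiocentesis after CO₂ euthanasia, and serum TNFα was measured by ELISA against vehicle controls.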

[3] = T 1/2 at a dose of 10 mg/Kg administered to female hanover-wistar rat intravenously; assay type: ADME, organism-based; conditions: in vivo, iv
Outline: (§2)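 Female Wistar/Han rats weighing 180–220 g, 3 per dose regime, received a single 10 mg/kg IV bolus in 50% cyclodextran/water. Blood was drawn under CO₂:O₂ (60:40) via orbital sinus or cardiac puncture at 1, 3, 6, 8 and 24 h. Plasma was protein-precipitated with acetonitrile, diluted in 50 mM formate buffer and quantified by LC/MS.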

Rattus norvegicus [4] = assay: AUC at a dose of 10 mg/Kg administered to female hanover-wistar rat per orally; assay type: ADME, organism-based, Plasma; conditions: in vivo, po
Outline: (§3)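 Female Wistar/Han rats (180–220 g, n=3 per regime) received a single 10 mg/kg oral suspension in 0.9% NaCl, 0.5% Na-CMC, 0.4% polysorbate 80 and 0.9% benzyl alcohol. Blood was taken at 1, 3, 6, 8 and 24 h by orbital sinus or cardiac puncture. Plasma drug was measured by LC/MS after acetonitrile precipitation; the comparison arm was a 10 mg/kg IV bolus.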

[5] = T 1/2 at a dose of 10 mg/Kg administered to female hanover-wistar rat per orally; assay type: ADME, organism-based; conditions: in vivo, po; outline: as §3
[6] = Bioavailability at a dose of 10 mg/Kg administered to female hanover-wistar rat per orally; assay type: ADME, organism-based; conditions: in vivo, po; outline: as §3
[7] = C max at a dose of 10 mg/Kg administered to female hanover-wistar rat intravenously; assay type: ADME, organism-based; design: dose 10 mg/Kg, route intravenous; conditions: in vivo, iv; outline: as §2
[8] = AUC at a dose of 10 mg/Kg administered to female hanover-wistar rat intravenously; assay type: ADME, organism-based; conditions: plasma, iv; outline: as §2
[9] = CL at a dose of 10 mg/Kg administered to female hanover-wistar rat intravenously; assay type: ADME, organism-based; conditions: in vivo, iv; outline: as §2
[10] = C max at a dose of 10 mg/Kg administered to female hanover-wistar rat per orally; assay type: ADME, organism-based; design: dose 10 mg/Kg, route oral; conditions: in vivo, po; outline: as §3
[11] = T max at a dose of 10 mg/Kg administered to female hanover-wistar rat per orally; assay type: ADME, organism-based; conditions: in vivo, po; outline: as §3
MAP kinase p38 [12] = molecular target: T2, MAP kinase p38 (Homo sapiens, UniProt O15264+Q15759+Q16539+P53778); assay: In vitro inhibition of LPS induced p38-related TNFalpha release by THP-1 cells; assay type: functional, cell-based
Outline: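 THP-1 cells at 2.5×10⁶ cells/mL in RPMI with 15% FBS and 0.02 mM 2-mercaptoethanol were preincubated 30 min at 37 °C with compound in DMSO-containing medium (DMSO stated as 5% final). LPS was then added at 0.5 μg/mL final for a further 2 h. Supernatant TNFα was read by trapping ELISA with two anti-TNFα antibodies.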

[13] = T max at a dose of 10 mg/Kg administered perorally in female hanover-wistar rat; assay type: ADME, organism-based; conditions: in vivo, po; outline: as §3
[14] = AUC at a dose of 10 mg/Kg administered intravenously in female hanover-wistar rat; assay type: ADME, organism-based; conditions: plasma, iv; outline: as §2
Protein kinase C (PKC) = assay: Inhibition of Protein kinase C; assay type: protein assay
[15] = molecular target: Mitogen-activated protein kinase; ERK1/ERK2 (Homo sapiens, UniProt P27361+P28482); assay: Inhibition of Mitogen-activated protein kinase ERK; assay type: protein assay
[16] = AUC at a dose of 10 mg/Kg administered perorally in female hanover-wistar rat; assay type: ADME, organism-based; conditions: plasma, po; outline: as §3
MAP kinase p38 [17] = molecular target: T2, MAP kinase p38; assay: Inhibition of LPS-induced p38-related IL1-beta production in human white blood cells; assay type: functional, cell-based
Outline: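 Heparinized whole blood from donors medication-free for at least 14 days. Compounds came from a 6 mM DMSO stock, six 3-fold serial dilutions in DMSO, then diluted 1/20 in RPMI and run in triplicate. Blood was preincubated with compound 30 min at 37 °C, then stimulated with E. coli 0127:B8 LPS at 0.5 μg/mL final overnight at 37 °C, 5% CO₂. Plasma IL-1β was measured by ELISA.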

[18] = molecular target: Cyclin-dependent kinase 1 (Homo sapiens, UniProt P06493); assay: Inhibition of Cyclin-dependent kinase 1
[19] = molecular target: Cyclin-dependent kinase 4 (Homo sapiens, UniProt P11802); assay: Inhibition of Cyclin-dependent kinase 4
[20] = molecular target: T3, Inhibitor of nuclear factor kappa-B kinase subunit beta (Homo sapiens, UniProt O14920); assay: Inhibition of I-kappa-B-kinase beta
T3 sequence (O14920 whole entry): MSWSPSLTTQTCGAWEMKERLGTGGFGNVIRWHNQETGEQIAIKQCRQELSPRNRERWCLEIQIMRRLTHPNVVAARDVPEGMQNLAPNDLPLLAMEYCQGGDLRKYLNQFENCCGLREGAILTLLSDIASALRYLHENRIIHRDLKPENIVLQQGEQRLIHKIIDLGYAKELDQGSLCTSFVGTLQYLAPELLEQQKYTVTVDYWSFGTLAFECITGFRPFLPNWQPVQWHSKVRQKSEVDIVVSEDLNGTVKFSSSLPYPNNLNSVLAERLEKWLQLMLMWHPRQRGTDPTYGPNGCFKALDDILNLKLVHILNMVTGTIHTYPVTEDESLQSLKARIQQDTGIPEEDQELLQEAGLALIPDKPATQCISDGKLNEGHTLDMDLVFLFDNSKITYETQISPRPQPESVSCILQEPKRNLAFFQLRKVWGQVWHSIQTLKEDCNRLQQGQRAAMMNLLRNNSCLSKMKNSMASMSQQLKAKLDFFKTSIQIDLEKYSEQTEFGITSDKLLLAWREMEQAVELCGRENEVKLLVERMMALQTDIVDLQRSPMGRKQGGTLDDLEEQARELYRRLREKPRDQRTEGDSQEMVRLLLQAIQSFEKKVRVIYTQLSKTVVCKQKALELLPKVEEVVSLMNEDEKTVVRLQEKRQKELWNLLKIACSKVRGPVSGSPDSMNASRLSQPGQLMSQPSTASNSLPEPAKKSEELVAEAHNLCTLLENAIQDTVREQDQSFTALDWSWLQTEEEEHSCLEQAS

[21] = CL at a dose of 10 mg/Kg administered intravenously in female hanover-wistar rat; assay type: ADME, organism-based; conditions: in vivo, iv; outline: as §2
[22] = molecular target: Cyclin-dependent kinase 3 (Homo sapiens, UniProt Q00526); assay: Inhibition of Cyclin-dependent kinase 3
[23] = Partition coefficient (logP); assay type: physicochemical; conditions: octanol/water
[24] = molecular target: Cyclin-dependent kinase 2 (Homo sapiens, UniProt P24941); assay: Inhibition of Cyclin-dependent kinase 2
[25] = Bioavailability at a dose of 10 mg/Kg administered perorally in female hanover-wistar rat; assay type: ADME, organism-based; conditions: in vivo, po; outline: as §3
[26] = molecular target: T1, Mitogen-activated protein kinase 14; assay: Inhibition of Mitogen-activated protein kinase p38 alpha
Outline: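 Human recombinant active p38α (5 nM) in MOPS pH 7.4 buffer (40 mM MgCl₂, 1 mM DTT, β-glycerophosphate, EGTA, orthovanadate) was preincubated 10 min at room temperature with compound (0–10 μM, DMSO). Reaction was started with γ-[³³P]ATP (50 μM) and MBP (35 μM), run 30 min at 30 °C, then captured on phosphocellulose, acid-washed and counted. IC50 was fitted as fractional activity = 1/([I]/IC50 + 1).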

[27] = molecular target: T4, Interleukin-1 receptor-associated kinase 4 (Homo sapiens, UniProt Q9NWZ3); assay: Inhibition of Interleukin-1 receptor-associated kinase-4
T4 sequence (Q9NWZ3 whole entry): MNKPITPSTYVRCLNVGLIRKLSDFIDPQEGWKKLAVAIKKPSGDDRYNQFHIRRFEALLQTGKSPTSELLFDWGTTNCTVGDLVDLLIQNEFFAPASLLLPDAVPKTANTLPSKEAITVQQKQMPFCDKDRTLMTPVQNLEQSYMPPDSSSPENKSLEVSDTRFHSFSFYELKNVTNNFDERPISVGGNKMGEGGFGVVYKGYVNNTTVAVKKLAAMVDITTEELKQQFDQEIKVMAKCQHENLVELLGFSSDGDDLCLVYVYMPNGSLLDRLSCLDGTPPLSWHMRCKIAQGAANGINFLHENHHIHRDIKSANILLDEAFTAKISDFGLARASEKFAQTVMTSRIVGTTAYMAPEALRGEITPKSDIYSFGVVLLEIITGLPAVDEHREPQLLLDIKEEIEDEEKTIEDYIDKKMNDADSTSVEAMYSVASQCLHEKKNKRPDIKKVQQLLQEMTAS

Rattus norvegicus [28] = species: Rattus norvegicus; assay: Effective dose against LPS stimulated TNF alpha production in rats; assay type: functional; outline: as §1
[29] = C max at a dose of 10 mg/Kg administered intravenously in female hanover-wistar rat; assay type: ADME, organism-based; design: dose 10 mg/Kg, route intravenous; conditions: in vivo, iv; outline: as §2
[30] = molecular target: Interleukin-1 receptor-associated kinase 1 (Homo sapiens, UniProt P51617); assay: Inhibition of interleukin-1 receptor-associated kinase 1
[31] = T max at a dose of 10 mg/Kg administered intravenously in female hanover-wistar rat; assay type: ADME, organism-based; conditions: in vivo, iv; outline: as §2
[32] = C max at a dose of 10 mg/Kg administered perorally in female hanover-wistar rat; assay type: ADME, organism-based; design: dose 10 mg/Kg, route oral; conditions: in vivo, po; outline: as §3
[33] = T 1/2 at a dose of 10 mg/Kg administered intravenously in female hanover-wistar rat; assay type: ADME, organism-based; conditions: in vivo, iv; outline: as §2
[34] = molecular target: MAP kinase-activated protein kinase 2 (Homo sapiens, UniProt P49137); assay: Inhibition of MAP kinase-activated protein kinase 2
[35] = molecular target: cAMP-dependent protein kinase (PKA) (Homo sapiens, UniProt P22694+P17612+P22612); assay: Inhibition of Protein kinase A (PKA); assay type: protein assay
[36] = molecular target: Mitogen-activated protein kinase 8 (Homo sapiens, UniProt P45983); assay: Inhibition of c-Jun N-terminal kinase 1
Homo sapiens = species: Homo sapiens; assay: Caco-2 permeability was determined; activity value is 5.8*10e-5; assay type: ADME
[37] = molecular target: Tyrosine-protein kinase Fyn (Homo sapiens, UniProt P06241); assay: Inhibition of p55 Fyn kinase
[38] = molecular target: Vascular endothelial growth factor receptor 2 (Homo sapiens, UniProt P35968); assay: Inhibition of Vascular endothelial growth factor receptor 2
[39] = T 1/2 at a dose of 10 mg/Kg administered perorally in female hanover-wistar rat; assay type: ADME, organism-based; conditions: in vivo, po; outline: as §3

T1 sequence (Q16539 whole entry): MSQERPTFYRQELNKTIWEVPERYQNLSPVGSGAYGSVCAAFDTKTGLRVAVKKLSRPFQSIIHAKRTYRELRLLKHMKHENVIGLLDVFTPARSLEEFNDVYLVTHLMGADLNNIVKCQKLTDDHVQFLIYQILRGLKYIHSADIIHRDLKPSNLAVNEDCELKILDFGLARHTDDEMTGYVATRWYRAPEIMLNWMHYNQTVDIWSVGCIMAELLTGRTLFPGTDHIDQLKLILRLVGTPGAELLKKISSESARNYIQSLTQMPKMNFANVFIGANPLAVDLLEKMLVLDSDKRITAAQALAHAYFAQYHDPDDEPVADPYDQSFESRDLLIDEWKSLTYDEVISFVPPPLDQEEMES
Mitogen-activated protein kinase 14 (Rattus norvegicus), sequence (P70618 whole entry): as the sequence (Q16539 whole entry) above, with I17V, L48H, T263A, D321E, L332F counted along it
MAP kinase-activated protein kinase 2, sequence (P49137 whole entry): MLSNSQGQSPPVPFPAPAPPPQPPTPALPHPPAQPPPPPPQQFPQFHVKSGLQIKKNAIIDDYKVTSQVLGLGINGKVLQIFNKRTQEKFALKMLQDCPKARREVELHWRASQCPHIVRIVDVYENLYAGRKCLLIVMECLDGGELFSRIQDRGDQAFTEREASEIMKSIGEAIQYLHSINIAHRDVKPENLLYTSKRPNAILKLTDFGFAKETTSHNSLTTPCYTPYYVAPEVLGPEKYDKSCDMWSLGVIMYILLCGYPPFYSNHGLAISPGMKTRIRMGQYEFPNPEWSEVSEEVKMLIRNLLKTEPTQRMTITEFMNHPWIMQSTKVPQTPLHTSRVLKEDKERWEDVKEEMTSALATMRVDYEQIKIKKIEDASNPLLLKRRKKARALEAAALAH
Interleukin-1 receptor-associated kinase 1, sequence (P51617 whole entry): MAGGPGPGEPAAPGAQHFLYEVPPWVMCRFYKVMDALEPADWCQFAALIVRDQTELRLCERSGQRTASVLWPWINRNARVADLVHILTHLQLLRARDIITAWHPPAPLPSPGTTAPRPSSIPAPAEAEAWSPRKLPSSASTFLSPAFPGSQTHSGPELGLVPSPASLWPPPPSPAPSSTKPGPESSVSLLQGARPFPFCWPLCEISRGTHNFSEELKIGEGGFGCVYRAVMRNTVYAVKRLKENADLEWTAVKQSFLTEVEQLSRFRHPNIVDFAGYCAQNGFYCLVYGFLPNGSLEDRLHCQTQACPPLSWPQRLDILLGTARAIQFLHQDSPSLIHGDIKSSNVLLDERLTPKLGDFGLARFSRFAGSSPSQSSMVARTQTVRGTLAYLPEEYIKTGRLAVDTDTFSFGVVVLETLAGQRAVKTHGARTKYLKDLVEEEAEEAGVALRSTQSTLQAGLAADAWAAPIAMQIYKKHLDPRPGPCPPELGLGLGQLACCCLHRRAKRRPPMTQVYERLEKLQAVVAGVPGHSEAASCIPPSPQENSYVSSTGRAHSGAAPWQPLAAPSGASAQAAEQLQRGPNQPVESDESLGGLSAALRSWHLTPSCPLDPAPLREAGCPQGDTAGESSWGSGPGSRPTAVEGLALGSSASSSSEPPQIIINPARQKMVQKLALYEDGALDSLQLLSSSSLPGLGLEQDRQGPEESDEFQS
Mitogen-activated protein kinase 8, sequence (P45983 whole entry): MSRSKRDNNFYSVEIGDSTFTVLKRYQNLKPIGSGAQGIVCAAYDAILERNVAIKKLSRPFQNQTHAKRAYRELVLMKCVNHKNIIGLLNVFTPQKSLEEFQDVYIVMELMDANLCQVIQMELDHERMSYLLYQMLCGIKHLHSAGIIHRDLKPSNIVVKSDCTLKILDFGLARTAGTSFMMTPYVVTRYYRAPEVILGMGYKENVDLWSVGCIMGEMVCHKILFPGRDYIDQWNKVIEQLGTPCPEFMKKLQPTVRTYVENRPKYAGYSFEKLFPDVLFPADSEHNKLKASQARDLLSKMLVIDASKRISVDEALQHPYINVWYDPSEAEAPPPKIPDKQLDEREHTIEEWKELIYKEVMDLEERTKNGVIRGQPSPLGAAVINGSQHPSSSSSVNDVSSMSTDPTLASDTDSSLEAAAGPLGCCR
Cyclin-dependent kinase 3, sequence (Q00526 whole entry): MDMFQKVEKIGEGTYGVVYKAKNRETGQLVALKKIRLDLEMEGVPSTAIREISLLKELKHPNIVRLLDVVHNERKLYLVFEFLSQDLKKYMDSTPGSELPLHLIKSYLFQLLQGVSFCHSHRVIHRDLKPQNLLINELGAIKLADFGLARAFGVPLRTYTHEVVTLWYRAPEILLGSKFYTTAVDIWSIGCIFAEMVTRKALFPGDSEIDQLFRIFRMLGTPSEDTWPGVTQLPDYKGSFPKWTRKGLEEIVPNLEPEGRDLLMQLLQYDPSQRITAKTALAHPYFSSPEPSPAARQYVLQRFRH
Tyrosine-protein kinase Fyn, sequence (P06241 whole entry): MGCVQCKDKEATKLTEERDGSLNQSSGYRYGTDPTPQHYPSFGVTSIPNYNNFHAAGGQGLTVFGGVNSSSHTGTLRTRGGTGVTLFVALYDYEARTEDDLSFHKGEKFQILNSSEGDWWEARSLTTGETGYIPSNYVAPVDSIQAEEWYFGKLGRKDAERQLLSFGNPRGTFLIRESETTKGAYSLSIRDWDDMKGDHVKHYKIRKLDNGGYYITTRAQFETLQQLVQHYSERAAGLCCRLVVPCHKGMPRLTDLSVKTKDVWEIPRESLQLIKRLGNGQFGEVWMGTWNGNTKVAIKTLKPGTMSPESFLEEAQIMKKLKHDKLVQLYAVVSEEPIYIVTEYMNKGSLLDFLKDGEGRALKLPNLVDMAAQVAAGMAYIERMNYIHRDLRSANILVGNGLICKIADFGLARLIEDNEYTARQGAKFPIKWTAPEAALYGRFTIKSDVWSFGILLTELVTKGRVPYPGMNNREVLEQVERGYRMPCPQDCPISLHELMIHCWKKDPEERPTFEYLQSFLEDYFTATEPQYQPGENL
Cyclin-dependent kinase 1, sequence (P06493 whole entry): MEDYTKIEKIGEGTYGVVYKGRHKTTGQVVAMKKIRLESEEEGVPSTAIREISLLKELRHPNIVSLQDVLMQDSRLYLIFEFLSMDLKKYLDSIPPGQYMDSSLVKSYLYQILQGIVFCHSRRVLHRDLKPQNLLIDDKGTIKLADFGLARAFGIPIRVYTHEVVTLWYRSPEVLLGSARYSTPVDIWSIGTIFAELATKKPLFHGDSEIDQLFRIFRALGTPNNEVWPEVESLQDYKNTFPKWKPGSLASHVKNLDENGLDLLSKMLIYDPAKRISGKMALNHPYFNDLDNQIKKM
Vascular endothelial growth factor receptor 2, sequence (P35968 whole entry): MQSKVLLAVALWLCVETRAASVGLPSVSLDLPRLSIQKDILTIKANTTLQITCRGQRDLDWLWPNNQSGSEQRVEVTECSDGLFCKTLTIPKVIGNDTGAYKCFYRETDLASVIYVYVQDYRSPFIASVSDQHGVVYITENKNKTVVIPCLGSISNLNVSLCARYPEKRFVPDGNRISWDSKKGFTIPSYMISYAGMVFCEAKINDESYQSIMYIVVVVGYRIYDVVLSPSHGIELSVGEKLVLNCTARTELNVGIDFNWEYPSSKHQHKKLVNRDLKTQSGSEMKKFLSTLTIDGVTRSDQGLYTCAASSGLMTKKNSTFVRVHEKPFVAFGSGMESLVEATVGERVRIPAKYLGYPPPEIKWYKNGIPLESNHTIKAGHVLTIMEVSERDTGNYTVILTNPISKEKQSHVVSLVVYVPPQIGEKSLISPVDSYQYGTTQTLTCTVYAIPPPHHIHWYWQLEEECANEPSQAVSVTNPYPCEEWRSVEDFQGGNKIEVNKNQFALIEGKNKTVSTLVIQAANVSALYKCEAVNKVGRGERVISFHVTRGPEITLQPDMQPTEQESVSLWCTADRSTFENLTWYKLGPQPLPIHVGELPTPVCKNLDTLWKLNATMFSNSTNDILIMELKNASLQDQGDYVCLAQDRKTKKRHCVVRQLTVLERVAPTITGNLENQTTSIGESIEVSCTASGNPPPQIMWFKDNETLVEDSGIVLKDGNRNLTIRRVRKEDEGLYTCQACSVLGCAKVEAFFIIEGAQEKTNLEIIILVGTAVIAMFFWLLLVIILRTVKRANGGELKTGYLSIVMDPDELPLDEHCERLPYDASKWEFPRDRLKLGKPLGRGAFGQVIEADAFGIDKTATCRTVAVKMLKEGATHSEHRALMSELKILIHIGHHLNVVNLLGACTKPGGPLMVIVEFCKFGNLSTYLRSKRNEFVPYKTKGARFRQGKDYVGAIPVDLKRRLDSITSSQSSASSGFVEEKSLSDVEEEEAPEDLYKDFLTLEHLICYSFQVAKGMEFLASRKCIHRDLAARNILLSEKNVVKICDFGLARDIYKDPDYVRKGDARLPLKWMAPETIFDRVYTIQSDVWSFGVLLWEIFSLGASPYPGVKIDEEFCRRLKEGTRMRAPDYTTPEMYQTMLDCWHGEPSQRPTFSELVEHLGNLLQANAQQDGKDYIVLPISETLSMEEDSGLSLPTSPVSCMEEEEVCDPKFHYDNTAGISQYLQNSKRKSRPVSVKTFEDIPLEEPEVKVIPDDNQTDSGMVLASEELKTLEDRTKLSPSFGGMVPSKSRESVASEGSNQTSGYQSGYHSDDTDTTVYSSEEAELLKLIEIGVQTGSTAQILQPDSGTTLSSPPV
Cyclin-dependent kinase 4, sequence (P11802 whole entry): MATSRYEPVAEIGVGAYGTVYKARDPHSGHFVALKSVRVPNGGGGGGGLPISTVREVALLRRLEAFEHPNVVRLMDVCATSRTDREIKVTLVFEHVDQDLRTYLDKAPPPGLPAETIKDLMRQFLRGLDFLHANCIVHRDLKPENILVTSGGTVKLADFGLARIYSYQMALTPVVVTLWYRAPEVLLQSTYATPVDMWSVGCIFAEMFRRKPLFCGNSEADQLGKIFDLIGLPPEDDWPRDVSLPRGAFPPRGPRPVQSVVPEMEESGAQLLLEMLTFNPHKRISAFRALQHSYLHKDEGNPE

Structure (SMILES): Fc1ccc(-c2c(-c3ccncc3)n(CCN3CCCC3)c3cccnc23)cc1
- IC50 [1]: 0.217 µM
- inhibition [2]: 86%

Structure (SMILES): Fc1ccc(-c2c(-c3ccncc3)[nH]c3cccnc23)cc1
- IC50 [1]: 0.0065 µM
- inhibition [2]: 46%

Structure (SMILES): C[C@@H](O)CNc1cc(-c2[nH]c3cccnc3c2-c2ccc(F)cc2)ccn1
- IC50 [1]: 0.001 µM
- half-life [3]: 2.9 h
- AUC (Rattus norvegicus [4]): 8.4 µM·h
- half-life [5]: 1.5 h
- bioavailability [6]: 30.5%
- Cmax [7]: 8.8 µM
- AUC [8]: 27.5 µM·h
- clearance [9]: 16.7 mL/min/kg
- Cmax [10]: 2.8 µM
- inhibition [2]: 76%
- Tmax [11]: 1 h

Structure (SMILES): Nc1ncnc2c1cc(-c1ccncc1)n2-c1ccc(F)cc1
- IC50 [1]: 3.3 µM

Structure (SMILES): C[C@H](O)CNc1cc(-c2[nH]c3cccnc3c2-c2ccc(F)cc2)ccn1
- IC50 [1]: 0.001 µM
- IC50 (MAP kinase p38 [12]): 0.0017 µM
- Tmax [13]: 1 h
- AUC [14]: 23.4 µM·h
- IC50 (Protein kinase C (PKC)): > 10 µM
- IC50 [15]: > 10 µM
- AUC [16]: 20 µM·h
- IC50 (MAP kinase p38 [17]): 0.21 µM
- IC50 [18]: > 25 µM
- IC50 [19]: > 25 µM
- IC50 [20]: > 30 µM
- clearance [21]: 20 mL/min/kg
- IC50 [22]: > 25 µM
- logP [23]: 3.5
- IC50 [24]: > 25 µM
- bioavailability [25]: 85.6%
- IC50 [26]: 0.00129 µM
- IC50 [27]: > 30 µM
- ED50 (Rattus norvegicus [28]): 2 mg/kg
- Cmax [29]: 10.3 µM
- IC50 [30]: > 30 µM
- Tmax [31]: < 1 h
- Cmax [32]: 6.9 µM
- half-life [33]: 1.1 h
- IC50 [34]: > 30 µM
- IC50 [35]: > 10 µM
- IC50 [36]: > 10 µM
- inhibition [2]: 88%
- Cell permeation (Homo sapiens): Permeable
- IC50 [37]: > 10 µM
- IC50 [38]: > 10 µM
- half-life [39]: 1.5 h
